We go through eight molecules from paper PMC4135234 (Combinatorial chemistry & high throughput screening, 2014).

Series [1] addresses T1, LIN28A (Homo sapiens, UniProt Q9H9Z2).
T1 sequence (Q9H9Z2 1-209): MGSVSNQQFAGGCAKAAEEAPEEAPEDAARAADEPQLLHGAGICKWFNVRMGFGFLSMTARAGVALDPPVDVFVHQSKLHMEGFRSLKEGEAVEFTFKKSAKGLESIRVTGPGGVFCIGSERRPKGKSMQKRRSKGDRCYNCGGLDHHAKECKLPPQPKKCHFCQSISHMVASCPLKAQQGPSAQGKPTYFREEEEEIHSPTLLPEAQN
The experiment in a line: SYBR-based RNA EMSA, ssRNA oligo binding to GST-LIN28A. To be noted: 200 pmols ssRNA oligo, 500 to 2500 ng GST-protein; symbols not defined. For orientation: A gel shift assay detects complexes by their altered migration in electrophoresis.

The target of series [2] is T2, MSI2 (Homo sapiens, UniProt Q96DH6). The experiment in a line: SYBR-based RNA EMSA, ssRNA oligo binding to GST-MSI2. To be noted: 200 pmols ssRNA oligo, 500 to 2500 ng GST-protein; symbols not defined.
The target in series [3] is T3, MSI1 (Homo sapiens, UniProt O43347). The experiment in a line: SYBR-based RNA EMSA, ssRNA oligo binding to GST-MSI1. The note with it: 200 pmols ssRNA oligo, 500 to 2500 ng GST-protein; symbols not defined.
Another series has as its system MSI. The experiment in a line: FP MSI RNA binding assay, statement does not separate MSI1 and MSI2. Further details: species or system human. The note with it: 10 μM.
For series [4], the target named is T1, LIN28A. Description: Orthogonal SYBR-based EMSA, inhibition of RNA binding to LIN28A. To be noted: 1 mM (LC), MSI Oligo #2 200 pmols, 1000 ng protein. The gist of the method:
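GST-LIN28A (1000 ng, E. coli-expressed) pre-incubated 30 min at room temperature in EMSA buffer with 1% DMSO, 10 μM test compound or 1 mM oleic acid. Then 200 pmols 15-nt ssRNA MSI Oligo #2 added for 30 min more (20 μL). Native 10% polyacrylamide TBE gel in chilled 0.5X TBE at 4°C, 100V, 2–2.5 h. 2X SYBR Safe stain, imaged. At least two repeats.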

For series [5], the target named is T2, MSI2. Description: Orthogonal SYBR-based EMSA, inhibition of RNA binding to MSI2. To be noted: 1 mM (LC), MSI Oligo #2 200 pmols, 1000 ng protein.
In series [6] the target is T3, MSI1. Description: Orthogonal SYBR-based EMSA, inhibition of RNA binding to MSI1. The note with it: 1 mM (LC), MSI Oligo #2 200 pmols, 1000 ng protein.
Series [7] has as its target T2, MSI2. Description: FP probe displacement, 1536-well, MSI2. It counts as binding. The gist of the method: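 Displacement of 10 nM Cy3-C9-r(GUAGUAGU) probe from 1 μM GST-MSI2 was run as a dose response in 1536-well format, with FP read using Cy3 filters. IC50 for displacement came from two independent experiments, each performed in triplicate.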

T2 sequence (Q96DH6 whole entry): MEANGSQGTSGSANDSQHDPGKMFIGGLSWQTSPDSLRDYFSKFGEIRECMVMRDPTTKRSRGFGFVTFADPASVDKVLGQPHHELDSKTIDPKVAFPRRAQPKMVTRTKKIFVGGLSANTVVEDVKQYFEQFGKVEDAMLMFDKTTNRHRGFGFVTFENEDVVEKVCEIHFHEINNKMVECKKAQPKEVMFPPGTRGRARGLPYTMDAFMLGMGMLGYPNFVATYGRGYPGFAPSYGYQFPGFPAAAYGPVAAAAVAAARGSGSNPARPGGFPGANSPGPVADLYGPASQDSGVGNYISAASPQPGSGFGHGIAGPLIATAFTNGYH
T3 sequence (O43347 whole entry): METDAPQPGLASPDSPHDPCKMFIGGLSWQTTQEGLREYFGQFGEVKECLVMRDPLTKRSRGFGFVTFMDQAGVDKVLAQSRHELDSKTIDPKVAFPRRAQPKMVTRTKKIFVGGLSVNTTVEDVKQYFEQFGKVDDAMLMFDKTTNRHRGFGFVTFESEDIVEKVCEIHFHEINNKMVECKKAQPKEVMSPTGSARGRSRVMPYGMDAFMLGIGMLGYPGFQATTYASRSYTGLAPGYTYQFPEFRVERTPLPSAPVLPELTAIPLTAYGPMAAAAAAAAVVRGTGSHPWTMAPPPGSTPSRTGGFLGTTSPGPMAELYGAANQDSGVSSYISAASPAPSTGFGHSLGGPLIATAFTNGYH

Take “ssRNA Oligo #8: non-specific ssRNA oligo AGGGAUCGAAAAUUG, 15 nt, no binding motif (RNA, backbone not given here)”: in the series with LIN28A [1], the “Binding affinity(EMSA) LIN28A” value is listed as “high affinity”.

Regarding “MSI Oligo #4: ssRNA oligo GUAGUAGUAGUAGUA, 15 nt, 4 MSI binding motifs (RNA, backbone not given here)”, the “Binding affinity(EMSA) MSI2” value with MSI2 [2] is on record as “highest affinity”. The “Binding affinity(EMSA) MSI1” value with MSI1 [3] is “highest affinity”. The “Binding affinity(EMSA) LIN28A” value in the series with LIN28A [1] was “highest affinity”.

On to `CC[C@@]1(O)C[C@H](O)c2c(cc3c(c2O)C(=O)c2c(O)ccc(O)c2C3=O)[C@H]1C(=O)OC` [rutilantinone], for which the “MSI inhibition activity in FP pilot screen, in words” value (“MSI inhibition activity” for short) in the series on MSI is reported as “inhibiting MSI binding activity”.

Take `COc1cccc2c1C(=O)c1c(O)c3c(c(O)c1C2=O)C[C@@](O)(C(=O)CO)C[C@@H]3O[C@H]1C[C@H](N)[C@H](O)[C@H](C)O1` [doxorubicin, reference compound]: the “MSI inhibition activity” value in the series on MSI is reported as “inhibiting MSI binding activity”.

In the case of `COc1cccc2c1C(=O)c1c(O)c3c(c(O)c1C2=O)C[C@@](O)(C(C)=O)C[C@@H]3O[C@H]1C[C@H](N)[C@H](O)[C@H](C)O1` [daunorubicin, reference compound], in the series on MSI, the “MSI inhibition activity” value is given as “inhibiting MSI binding activity”.

Turning to `CC[C@@]1(O)C[C@H](O[C@H]2C[C@H](N(C)C)[C@H](O)[C@H](C)O2)c2c(cc3c(c2O)C(=O)c2c(O)cccc2C3=O)[C@H]1C(=O)OC` [aklavine], the “MSI inhibition activity” value with MSI is on record as “inhibiting MSI binding activity”.

Take `CC(=O)[C@]1(O)Cc2c(O)c3c(c(O)c2[C@@H](O[C@H]2C[C@H](N)[C@H](O)[C@H](C)O2)C1)C(=O)c1ccccc1C3=O` [idarubicin, reference compound]: in the series with MSI, the “MSI inhibition activity” value is given as “inhibiting MSI binding activity”.

The IC50 is the point on the concentration scale where inhibition reaches its midpoint. For the molecule `CCCCCCCC/C=C\CCCCCCCC(=O)O` [oleic acid, reference compound], the “% inhibition of RNA binding to LIN28A (EMSA)” value at LIN28A [4] is > 80%. In addition, the “% inhibition of RNA binding to MSI2 (EMSA)” value on MSI2 [5] was > 80%. Moreover, the “% inhibition of RNA binding to MSI1 (EMSA)” value at MSI1 [6] is > 80%. In addition, the IC50 at MSI2 [7] was 29 ± 1.7 µM.
